Assay [1] addresses Lysine-specific demethylase 6A (Homo sapiens, UniProt O15550). Briefly: Inhibition of human recombinant KDM6A after 120 mins.
A further assay concerns HeLa. Briefly: Cell cycle arrest in human HeLa cells assessed as reduction in G2/M phase after 24 hrs by FACS analysis. The format is functional, cell-based. Summed up: (§1)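 HeLa or KYSE150 cells (5×10^5) were exposed for 24 h to 10 or 100 μM in RPMI 1640 with 10% FBS, then trypsinized. Cells were fixed in ice-cold 70% ethanol, PBS-washed and stained with propidium iodide (10 μg/mL) plus RNase A (0.2 mg/mL) for 30 min at 25 °C. Phase distribution was read by flow cytometry.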
(A flow cytometer gives signals particle by particle.)

A further assay relates to N2a. As to the kind of experiment: Growth inhibition of mouse N2A cells after 48 hrs by MTT assay. The format is functional. Summed up:
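Cells were seeded at 5000/well in RPMI 1640 with 10% FBS and allowed to attach overnight, then exposed for 48 h at 37 °C in 5% CO2. MTT was added for 3 h, and the dye was solubilized in HCl–2-propanol and read at 560 nm (reference 750 nm).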
For orientation: Tetrazolium assays rely on reduction of a dye to a coloured formazan, in cell work by metabolically active cells.

The target in assay [2] is Lysine-specific demethylase 7A/7B (Homo sapiens) (UniProt Q9UPP1+Q6ZMT4). As to the kind of experiment: Inhibition of KDM7A/7B in human HeLa cells assessed as H3K27me2 level at GI50 after 24 hrs by Western blot analysis. The format is cell-based. The gist of the method:
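Cells (5×10^5) were treated for 24 h in OPTI-MEM and lysed in SDS buffer. Equal protein amounts, set by Bradford assay, were resolved on 4–20% SDS-PAGE and blotted. Blots were probed with anti-H3K27me2 (1:1000) and anti-H3 (1:100000) as loading reference, detected with an HRP secondary antibody, and visualized by ECL.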

A short description of assay [3]: Cell cycle arrest in human KYSE-150 cells assessed as reduction in G2/M phase after 24 hrs by FACS analysis. The format is functional, cell-based. Summed up: as §1

What is called IC50 is the concentration needed to halve the response being measured. What is called GI50 is the concentration that inhibits growth by half. Higher therefore signals lower sensitivity of the cells.

Active and inactive are the calls of the source. No cut-off for these calls is given here.

Chain of Lysine-specific demethylase 7A/7B (Homo sapiens) (Q6ZMT4 whole entry, looked up): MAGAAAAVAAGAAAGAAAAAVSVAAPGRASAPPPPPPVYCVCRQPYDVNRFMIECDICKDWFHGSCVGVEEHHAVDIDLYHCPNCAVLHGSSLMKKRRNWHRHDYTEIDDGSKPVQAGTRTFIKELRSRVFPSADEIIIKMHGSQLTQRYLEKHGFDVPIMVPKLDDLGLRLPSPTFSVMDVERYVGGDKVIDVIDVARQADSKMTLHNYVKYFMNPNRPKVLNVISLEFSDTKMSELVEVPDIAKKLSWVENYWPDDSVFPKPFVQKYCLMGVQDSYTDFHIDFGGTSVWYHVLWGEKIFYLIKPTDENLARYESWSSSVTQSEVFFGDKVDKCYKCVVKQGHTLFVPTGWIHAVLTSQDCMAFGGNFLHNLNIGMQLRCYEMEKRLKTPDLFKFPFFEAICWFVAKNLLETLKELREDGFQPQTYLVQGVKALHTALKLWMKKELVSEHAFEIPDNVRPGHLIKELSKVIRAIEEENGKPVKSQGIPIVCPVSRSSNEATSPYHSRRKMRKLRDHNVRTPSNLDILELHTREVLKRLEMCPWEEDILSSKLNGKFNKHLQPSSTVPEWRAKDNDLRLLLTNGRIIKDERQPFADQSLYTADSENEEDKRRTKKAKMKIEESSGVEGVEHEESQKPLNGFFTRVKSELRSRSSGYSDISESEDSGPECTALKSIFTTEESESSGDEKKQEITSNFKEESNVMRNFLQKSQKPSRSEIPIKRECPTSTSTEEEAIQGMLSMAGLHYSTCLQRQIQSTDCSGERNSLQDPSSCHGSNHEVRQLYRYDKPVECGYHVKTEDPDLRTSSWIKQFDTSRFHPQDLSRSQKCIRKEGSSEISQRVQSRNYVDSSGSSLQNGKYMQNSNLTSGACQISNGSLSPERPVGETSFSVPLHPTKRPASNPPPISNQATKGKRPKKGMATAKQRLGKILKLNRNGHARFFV
Chain of Lysine-specific demethylase 7A/7B (Homo sapiens) (Q9UPP1 whole entry, looked up): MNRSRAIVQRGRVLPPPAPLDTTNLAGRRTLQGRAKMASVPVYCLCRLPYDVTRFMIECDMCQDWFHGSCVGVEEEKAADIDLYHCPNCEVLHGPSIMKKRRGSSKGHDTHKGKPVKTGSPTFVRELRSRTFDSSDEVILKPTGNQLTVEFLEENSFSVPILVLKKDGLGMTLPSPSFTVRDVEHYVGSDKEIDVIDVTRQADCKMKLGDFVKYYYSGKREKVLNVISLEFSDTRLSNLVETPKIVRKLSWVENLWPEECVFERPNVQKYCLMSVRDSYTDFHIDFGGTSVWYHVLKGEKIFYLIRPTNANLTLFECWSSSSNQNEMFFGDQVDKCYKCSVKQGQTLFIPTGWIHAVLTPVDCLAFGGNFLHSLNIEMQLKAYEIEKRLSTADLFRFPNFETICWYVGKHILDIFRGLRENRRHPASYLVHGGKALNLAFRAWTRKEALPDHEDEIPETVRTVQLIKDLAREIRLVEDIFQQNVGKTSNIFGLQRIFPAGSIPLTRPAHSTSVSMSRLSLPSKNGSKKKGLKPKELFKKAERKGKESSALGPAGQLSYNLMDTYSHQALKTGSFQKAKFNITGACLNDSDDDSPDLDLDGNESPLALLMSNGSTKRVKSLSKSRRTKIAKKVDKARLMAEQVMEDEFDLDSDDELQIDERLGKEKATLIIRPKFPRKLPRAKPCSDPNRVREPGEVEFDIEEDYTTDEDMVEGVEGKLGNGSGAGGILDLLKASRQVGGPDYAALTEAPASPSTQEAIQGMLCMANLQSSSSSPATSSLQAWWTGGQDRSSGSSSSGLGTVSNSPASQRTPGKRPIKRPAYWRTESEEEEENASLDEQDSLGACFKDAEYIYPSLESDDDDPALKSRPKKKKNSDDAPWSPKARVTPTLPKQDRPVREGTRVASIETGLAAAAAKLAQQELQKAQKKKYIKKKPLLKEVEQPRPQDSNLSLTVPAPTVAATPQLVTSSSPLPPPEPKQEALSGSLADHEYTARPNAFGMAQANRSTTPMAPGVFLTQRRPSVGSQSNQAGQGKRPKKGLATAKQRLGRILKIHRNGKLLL
Chain of Lysine-specific demethylase 6A (O15550 whole entry): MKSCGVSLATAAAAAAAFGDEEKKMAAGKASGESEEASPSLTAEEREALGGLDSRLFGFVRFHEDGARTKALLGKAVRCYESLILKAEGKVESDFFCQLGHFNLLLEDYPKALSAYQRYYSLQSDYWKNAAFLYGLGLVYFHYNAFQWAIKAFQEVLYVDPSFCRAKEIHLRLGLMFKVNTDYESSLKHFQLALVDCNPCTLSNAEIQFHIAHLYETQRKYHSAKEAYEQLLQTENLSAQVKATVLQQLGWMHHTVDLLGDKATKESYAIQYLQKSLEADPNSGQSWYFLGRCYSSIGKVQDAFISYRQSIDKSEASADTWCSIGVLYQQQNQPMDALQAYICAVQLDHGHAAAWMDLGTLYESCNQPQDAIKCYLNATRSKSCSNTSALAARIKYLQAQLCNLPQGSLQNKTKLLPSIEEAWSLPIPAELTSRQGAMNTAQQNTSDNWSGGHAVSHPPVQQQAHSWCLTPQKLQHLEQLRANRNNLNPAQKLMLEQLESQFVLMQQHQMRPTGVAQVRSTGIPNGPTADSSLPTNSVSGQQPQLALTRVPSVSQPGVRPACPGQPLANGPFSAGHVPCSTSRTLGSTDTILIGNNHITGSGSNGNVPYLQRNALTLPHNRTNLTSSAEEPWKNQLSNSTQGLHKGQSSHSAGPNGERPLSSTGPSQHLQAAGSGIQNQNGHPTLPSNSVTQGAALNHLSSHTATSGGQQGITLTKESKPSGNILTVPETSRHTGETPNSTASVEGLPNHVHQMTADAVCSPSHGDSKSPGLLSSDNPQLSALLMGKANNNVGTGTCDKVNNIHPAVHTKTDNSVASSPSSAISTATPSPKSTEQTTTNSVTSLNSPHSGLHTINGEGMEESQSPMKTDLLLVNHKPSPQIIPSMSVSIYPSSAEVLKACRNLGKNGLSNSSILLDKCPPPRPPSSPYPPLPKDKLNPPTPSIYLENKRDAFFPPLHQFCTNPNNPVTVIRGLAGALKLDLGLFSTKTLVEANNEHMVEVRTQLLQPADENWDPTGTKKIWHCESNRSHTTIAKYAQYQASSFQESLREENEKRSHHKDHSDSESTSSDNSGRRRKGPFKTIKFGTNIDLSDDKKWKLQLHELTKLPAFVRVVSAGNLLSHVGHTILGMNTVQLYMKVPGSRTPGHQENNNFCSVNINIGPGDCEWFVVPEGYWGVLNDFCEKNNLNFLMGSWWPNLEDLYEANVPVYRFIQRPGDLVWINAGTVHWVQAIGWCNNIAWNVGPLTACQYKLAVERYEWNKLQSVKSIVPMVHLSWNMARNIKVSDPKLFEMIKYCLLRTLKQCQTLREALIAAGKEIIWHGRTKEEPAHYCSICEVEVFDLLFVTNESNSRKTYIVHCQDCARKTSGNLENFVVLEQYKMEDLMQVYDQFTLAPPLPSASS

As for `O=C(O)CCN(O)C(=O)CCCCCCCCC1CC1`, in assay [1], the IC50 is more than 100 µM. Besides, the Activity result (in the assay on HeLa; in assay [3]) was “Dose-dependent effect” throughout. Further, in the assay on N2a, the GI50 worked out at 86 µM. Moreover, the inhibition entry in assay [2] is “Active”.

The values above are taken from ChEMBL document CHEMBL2424657, “Identification of the KDM2/7 histone lysine demethylase subfamily inhibitor and its antiproliferative activity” (J Med Chem, 2013).
